Measurements reported in ChEMBL document CHEMBL1152716, “Stereoselective synthesis of bioactive isosteviol derivatives as alpha-glucosidase inhibitors” (Bioorg Med Chem, 2009).

Experiment: Inhibition of yeast alpha glucosidase after 30 mins
Set-up: species or system Saccharomyces cerevisiae
Method in brief: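 Baker's yeast α-glucosidase (0.04 U/mL) preincubated 30 min with inhibitor in 0.067 M K2HPO4/KH2PO4 buffer, pH 6.8, at 37 °C; inhibitor and substrate dissolved in DMSO, final DMSO 10%. Reaction started with 0.5 mM substrate, run 5 min at 37 °C, quenched with 0.1 M Na2CO3 (pH 9.8). Absorbance at 405 nm read immediately as hydrolysis rate; triplicate.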

| IC50 [µM] | SMILES |
| --- | --- |
| 97.2 | CC(C)OC(=O)[C@]1(C)CCC[C@@]2(C)[C@@H]3CC[C@@]4(C)C[C@]3(CC[C@@H]21)[C@H](CO)[C@H]4O |
| 143 | CCOC(=O)[C@]1(C)CCC[C@@]2(C)[C@@H]3CC[C@@]4(C)C[C@]3(CC[C@@H]21)[C@H](CO)C4=O |
| 132 | CCOC(=O)[C@]1(C)CCC[C@@]2(C)[C@@H]3CC[C@@]4(C)C[C@]3(CC[C@@H]21)[C@H](COC(C)=O)[C@H]4O |
| 114 | CCN[C@H]1C[C@]23CC[C@H]4[C@@](C)(CCC[C@@]4(C)C(=O)OCC)[C@@H]2CC[C@@]1(C)C3 |
| 139 | C[C@@]12CC[C@@H]3[C@@](CC[C@H]4[C@@]3(C)CCC[C@@]4(C)C(=O)O)(CC(=O)O1)C2 |
| 87.2 | CCCCOC(=O)[C@]1(C)CCC[C@@]2(C)[C@@H]3CC[C@@]4(C)C[C@]3(CC[C@@H]21)[C@H](CO)[C@H]4O |
| 81.6 | C[C@@]12CC[C@@H]3[C@@](CC[C@H]4[C@@]3(C)CCC[C@@]4(C)C(=O)O)(CC(=O)N1)C2 [ISOSTEVIOL LACTAM] |
| 114 | CC(C)(C)OC(=O)[C@]1(C)CCC[C@@]2(C)[C@@H]3CC[C@@]4(C)C[C@]3(CC[C@@H]21)[C@H](CO)[C@H]4O |
| 156 | C[C@@]12CC[C@@H]3[C@@](CC[C@H]4[C@@]3(C)CCC[C@@]4(C)C(=O)O)(C[C@H]1O)C2 |
| > 200 | C[C@@]12CC[C@@H]3[C@@](CC[C@H]4[C@@]3(C)CCC[C@@]4(C)C(=O)O)(CC1=O)C2 [ISOSTEVIOL] |
| 149 | C[C@]12CC[C@H]3[C@]4(C)CCC[C@@](C)(C(=O)O)[C@H]4CC[C@@]3(C1)[C@H](CO)[C@H]2O |
| > 200 | C=C1C(=O)[C@@]2(C)CC[C@@H]3[C@]1(CC[C@H]1[C@@]3(C)CCC[C@@]1(C)C(=O)OCC)C2 |
| 72.4 | CCOC(=O)[C@]1(C)CCC[C@@]2(C)[C@@H]3CC[C@@]4(C)C[C@]3(CC[C@@H]21)CC(=O)N4 |

Continued, molecule first:

| SMILES | IC50 [µM] |
| --- | --- |
| CCOC(=O)[C@]1(C)CCC[C@@]2(C)[C@@H]3CC[C@@]4(C)C[C@]3(CC[C@@H]21)c1c4[nH]c2ccccc12 | 68.2 |
| CCOC(=O)[C@]1(C)CCC[C@@]2(C)[C@@H]3CC[C@@]4(C)C[C@]3(CC[C@@H]21)C[C@H]4O | 132 |
| CCOC(=O)[C@]1(C)CCC[C@@]2(C)[C@@H]3CC[C@@]4(C)C[C@]3(CC[C@@H]21)[C@H](COC(=O)c1ccccc1)[C@H]4O | 112 |
| CCOC(=O)[C@]1(C)CCC[C@@]2(C)[C@@H]3CC[C@@]4(C)C[C@]3(CC[C@@H]21)CC(=O)O4 | 118 |
| CCOC(=O)[C@]1(C)CCC[C@@]2(C)[C@@H]3CC[C@@]4(C)C[C@]3(CC[C@@H]21)[C@H](CO)[C@H]4O | 86.2 |
| CCCOC(=O)[C@]1(C)CCC[C@@]2(C)[C@@H]3CC[C@@]4(C)C[C@]3(CC[C@@H]21)[C@H](CO)[C@H]4O | 85.4 |
| C[C@@]12CC[C@@H]3[C@@](CC[C@H]4[C@@]3(C)CCC[C@@]4(C)C(=O)O)(C/C1=N/O)C2 | 92.1 |
| CCOC(=O)[C@]1(C)CCC[C@@]2(C)[C@@H]3CC[C@@]4(C)C[C@]3(CC[C@@H]21)[C@H](COC(=O)c1ccccc1)C4=O | > 200 |
| CC(C)CCOC(=O)[C@]1(C)CCC[C@@]2(C)[C@@H]3CC[C@@]4(C)C[C@]3(CC[C@@H]21)[C@H](CO)[C@H]4O | 116 |
| COC(=O)[C@]1(C)CCC[C@@]2(C)[C@@H]3CC[C@@]4(C)C[C@]3(CC[C@@H]21)[C@H](CO)[C@H]4O | 96.5 |
| C[C@]12CC[C@@H]3[C@](CC[C@H]4[C@@]3(C)CCC[C@@]4(C)C(=O)O)(C1)c1c2[nH]c2ccccc12 | 83.2 |
| CC(C)COC(=O)[C@]1(C)CCC[C@@]2(C)[C@@H]3CC[C@@]4(C)C[C@]3(CC[C@@H]21)[C@H](CO)[C@H]4O | 102 |
| C=CC(=O)O[C@@H]1C[C@]23CC[C@H]4[C@@](C)(CCC[C@@]4(C)C(=O)OCC)[C@@H]2CC[C@@]1(C)C3 | > 200 |
| C[C@@]12CC[C@@H]3[C@@](CC[C@H]4[C@@]3(C)CCC[C@@]4(C)C(=O)O)(C[C@@H]1N)C2 | > 200 |
| CCOC(=O)[C@]1(C)CCC[C@@]2(C)[C@@H]3CC[C@@]4(C)C[C@]3(CC[C@@H]21)C[C@@H]4N | 91.2 |
| C=CCOC(=O)[C@]1(C)CCC[C@@]2(C)[C@@H]3CC[C@@]4(C)C[C@]3(CC[C@@H]21)[C@H](CO)[C@H]4O | 143 |
| CCOC(=O)[C@]1(C)CCC[C@@]2(C)[C@@H]3CC[C@@]4(C)C[C@]3(CC[C@@H]21)C/C4=N\O | 88.9 |
| CCOC(=O)[C@]1(C)CCC[C@@]2(C)[C@@H]3CC[C@@]4(C)C[C@]3(CC[C@@H]21)CC4=O | > 200 |
| CCOC(=O)[C@]1(C)CCC[C@@]2(C)[C@@H]3CC[C@@]4(C)C[C@]3(CC[C@@H]21)[C@H](COC(C)=O)C4=O | > 200 |
| C[C@]12CC[C@H]3[C@]4(C)CCC[C@@](C)(C(=O)OCCO)[C@H]4CC[C@@]3(C1)[C@H](CO)[C@H]2O | > 200 |
| C[C@]12CC[C@H]3[C@]4(C)CCC[C@@](C)(C(=O)OCc5ccccc5)[C@H]4CC[C@@]3(C1)[C@H](CO)[C@H]2O | > 200 |
